Assays:
Type in all cases: ADME
[1] = Half-life was evaluated by chemical hydrolysis
In short: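 pH 12.0 buffer (0.01 N NaOH, isotonic phosphate 0.5 mM) at 37.0 ± 0.1 °C, with an initial ester concentration of 120 µM. Timed samples were quenched 1:10 in cold methanol (12 µM final) and analysed by HPLC. The pseudo-first-order rate constant came from a linear regression of ln(peak area) versus time, and the half-life was derived from it.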

[2] = Evaluated for apparent pseudo first-order hydrolytic rate constant(K) in chemical hydrolysis
[3] = Half-life in rat blood; evaluated by enzymatic hydrolysis
In short: (§1)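 Incubation in fresh heparinized male Sprague-Dawley rat blood (used within 30 min) at 37.0 ± 0.1 °C, compound added in methanol at 1:10. Timed samples were quenched in cold methanol and centrifuged; the supernatant (12 µM final) was analysed by HPLC for ester and acid metabolite.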

[4] = Half-life in rat blood evaluated by enzymatic hydrolysis; in short: as §1
Rattus norvegicus = species on record: Rattus norvegicus; assay: Evaluation of apparent pseudo-first-order hydrolytic rate constant(k) by enzymatic hydrolysis in rat blood at 37+/-0.1 degree Centigrade
In short: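 Freshly drawn heparinized blood from male Sprague-Dawley rats, used within 30 min. Compound in methanol (0.1 mL) was mixed with blood (0.9 mL) at 37.0 ± 0.1 °C. Timed aliquots were mixed with cold methanol, frozen and centrifuged (24 000 rpm, 3 min), giving a final sample concentration of 12 µM. Ester loss was followed by HPLC of the supernatant, and the pseudo-first-order k was obtained from ln(peak area) versus time.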

Structure (SMILES) | half-life [1] [min] | k [2] [min⁻¹] | half-life [3] [min] | half-life [4] [min] | k (Rattus norvegicus) [min⁻¹]
CC(C)(C)NCC(O)c1cc2cccc(CC(=O)OC(C)(C)C)c2o1 (centres undefined) | 75.7 | 0.091 |  | 99 | 0.007
CC(C)OC(=O)Cc1cccc2cc(C(O)CNC(C)(C)C)oc12 (centres undefined) | 45.7 | 0.015 |  | 16.6 | 0.0417
CSCOC(=O)Cc1cccc2cc(C(O)CNC(C)(C)C)oc12 (centres undefined) | 25 | 0.027 |  | < 0.15 | 
CC(C)(C)NCC(O)c1cc2cccc(CC(=O)OCCC34C[C@H]5C[C@@H](C3)C[C@@H](C4)C5)c2o1 (some centres undefined) | 150 | 0.0016 |  | < 0.15 | 

Continued, values first:

half-life [1] [min] | k [2] [min⁻¹] | half-life [3] [min] | half-life [4] [min] | k (Rattus norvegicus) [min⁻¹] | Structure (SMILES)
8.2 | 0.084 | < 0.15 |  |  | CCOC(=O)Cc1cccc2cc(C(O)CNC(C)(C)C)oc12 (centres undefined)
7.2 | 0.096 |  | < 0.15 |  | COC(=O)Cc1cccc2cc(C(O)CNC(C)(C)C)oc12 (centres undefined)
15.2 | 0.045 |  | 6.2 | 0.111 | CC(C)(C)NCC(O)c1cc2cccc(CC(=O)OC3CCCCC3)c2o1 (centres undefined)

— ChEMBL document CHEMBL1133717, “Soft drugs. 12. Design, synthesis, and evaluation of soft bufuralol analogues” (J Med Chem, 2000)
